Source: ChEMBL document CHEMBL2375228, “4-Bromo-2-(piperidin-1-yl)thiazol-5-yl-phenyl methanone (12b) inhibits Na+/K(+)-ATPase and Ras oncogene activity in cancer cells” (Eur J Med Chem, 2013)
Blank lines part the entries; values can stand above or below the molecule they belong to. Activity calls are given as the source filed them. The calls are words filed in the database; no cut-off is given here.

How the values were obtained:
MCF7 [1] = assay: Cytotoxicity against human MCF7 cells after 72 hrs by MTT assay; type: functional, cell-based; conditions: MCF7, 72 h
In short: (§1)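 Cells grown in RPMI with 10% heat-inactivated fetal calf serum and exposed to compound for 72 h. Overall growth read by MTT colorimetric assay; IC50 derived from it. Six replicates per condition.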

PC-3 [2] = assay: Cytotoxicity against human PC3 cells after 72 hrs by MTT assay; type: functional, cell-based; conditions: PC-3, 72 h; in short: as §1
SK-MEL-28 [3] = assay: Cytotoxicity against human SK-MEL-28 cells after 72 hrs by MTT assay; type: functional, cell-based; conditions: SK-MEL-28, 72 h; in short: as §1
[4] = Cytotoxicity against human Hs683 cells after 72 hrs by MTT assay; type: functional, cell-based; conditions: Hs 683, 72 h; in short: as §1
[5] = Cytotoxicity against human U373 cells after 72 hrs by MTT assay; type: functional, cell-based, U-373MG ATCC; conditions: U373 MG; in short: as §1
A549 [6] = assay: Cytotoxicity against human A549 cells after 72 hrs by MTT assay; type: functional, cell-based; conditions: A549, 72 h; in short: as §1
[7] = Growth inhibition of NMRI mouse astrocytes at 30 to 300 uM after 72 hrs by MTT assay; type: cell-based, Astrocyte; conditions: read-out: GI
In short: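 Mouse astrocyte primocultures were plated in uncoated T25 flasks for 72 h, medium was changed and cells grown to confluence. Tested at 0, 30, 60 and 300 µM by MTT colorimetric assay.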

A549 [8] = assay: Ratio of perillyl alcohol IC50 to compound IC50 for human A549 cells; type: functional
SK-MEL-28 [9] = assay: Ratio of perillyl alcohol IC50 to compound IC50 for human SK-MEL-28 cells; type: functional
Hs 683 [10] = assay: Ratio of perillyl alcohol IC50 to compound IC50 for human Hs683 cells; type: functional
Cavia porcellus [11] = organism: Cavia porcellus; assay: Inhibition of guinea pig brain Na+/K+-ATPase at 1 mM preincubated for 10 mins measured after 30 mins relative to control
[12] = Ratio of perillyl alcohol IC50 to compound IC50 for human U373 cells; type: functional, U-373MG ATCC
[13] = Chemical stability of the compound in RPMI culture medium after 72 hrs by mass spectroscopic analysis; type: physicochemical
In short: (§2)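 5 mM DMSO stock diluted 100-fold in water or RPMI and held at 37 °C for 72 h. Samples infused into ESI-QTOF MS (positive mode, scan 110–950 m/z) with FA 0.2%-MeOH 50:50 as solvent.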

[14] = Growth inhibition of NMRI mouse astrocytes after 72 hrs by MTT assay; type: cell-based; conditions: Astrocyte
MCF7 [15] = assay: Ratio of perillyl alcohol IC50 to compound IC50 for human MCF7 cells; type: functional
Hs 683 [16] = assay: Selectivity index for NMRI mouse astrocytes over human Hs683 cells
[17] = Chemical stability of the compound in water after 72 hrs by mass spectroscopic analysis; type: physicochemical; conditions: buffer; in short: as §2
[18] = Selectivity index for human U373 cells over NMRI mouse astrocytes; design: species or system U-373MG ATCC
PC-3 [19] = assay: Ratio of perillyl alcohol IC50 to compound IC50 for human PC3 cells; type: functional
Hs 683 [20] = assay: Cytostatic activity against human Hs683 cells at 40 uM after 48 to 72 hrs by videomicroscopic analysis relative to control; type: functional
In short: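 Hs683 glioma cells, untreated or at 40 µM, filmed by computer-assisted phase-contrast videomicroscopy over 72 h, one image every 4 min (1080 images), in triplicate. Growth rate = cell count in last image / first image. GGR index = treated ratio / control ratio.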

Cavia porcellus [21] = organism: Cavia porcellus; assay: Inhibition of ouabain-insensitive Mg++ATPase in guinea pig kidney homogenate at 0.1 to 1mM; type: tissue-based
In short: (§3)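 Brain and kidney homogenates in 110 mM NaCl, 20 mM KCl, 5 mM MgCl2, 50 mM Tris-HCl pH 7.6 with 5 mM ATP; 10 min preincubation at 37 °C, 30 min reaction. Ouabain-insensitive Mg++ATPase activity measured with 3.6 mM ouabain across 0.1–1.0 mM compound.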

Cavia porcellus [22] = organism: Cavia porcellus; assay: Non competitive inhibition of guinea pig kidney Na+/K+-ATPase by double reciprocal plot analysis in presence of K+
Cavia porcellus [23] = organism: Cavia porcellus; assay: Inhibition of guinea pig kidney Na+/K+-ATPase at 1 mM preincubated for 10 mins measured after 30 mins relative to control
Cavia porcellus [24] = organism: Cavia porcellus; assay: Inhibition of ouabain-insensitive Mg++ATPase in guinea pig brain homogenate at 0.1 to 1mM; type: tissue-based; in short: as §3
[25] = Inhibition of Na+/K+-ATPase in guinea pig whole brain homogenate preincubated for 10 mins measured after 30 mins; type: tissue-based, Cavia porcellus
Cavia porcellus [26] = organism: Cavia porcellus; assay: Inhibition of guinea pig kidney Na+/K+-ATPase-mediated K+-activated-p-nitrophenylphosphatase activity
In short: (§4)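 Purified guinea pig brain or kidney Na+/K+-ATPase preparations; K+-activated p-nitrophenylphosphatase activity = total activity minus basal activity, with basal measured by replacing KCl with 1 mM ouabain. Mean ± SEM of 3 experiments.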

Hs 683 [27] = assay: Inhibition of RAS oncogene activity in human Hs683 cells at 40 uM after 30 seconds by ELISA relative to control; type: cell-based
In short: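 Hs683 glioma cells exposed 30 s at 40 µM, lysed on ice for 15 min, 100 µg protein used. Active Ras captured on GST-Raf-RBD glutathione plate, detected with H-Ras primary and HRP secondary antibodies, read by chemiluminescence. Compared with untreated cells.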

Hs 683 [28] = assay: Inhibition of RAS oncogene activity in human Hs683 cells 40 uM after 30 seconds by ELISA relative to POH; type: cell-based
[29] = Inhibition of guinea pig brain Na+/K+-ATPase alpha2 preincubated for 10 mins measured after 30 mins; design: species or system Cavia porcellus
[30] = Inhibition of guinea pig brain Na+/K+-ATPase alpha3 preincubated for 10 mins measured after 30 mins; design: species or system Cavia porcellus
Cavia porcellus [31] = organism: Cavia porcellus; assay: Non competitive inhibition of guinea pig brain Na+/K+-ATPase by double reciprocal plot analysis in presence of Na+; type: tissue-based
Cavia porcellus [32] = organism: Cavia porcellus; assay: Uncompetitive inhibition of purified guinea pig brain Na+/K+-ATPase by double reciprocal plot analysis in presence of ATP; type: tissue-based
[33] = Inhibition of guinea pig kidney Na+/K+-ATPase alpha1 preincubated for 10 mins measured after 30 mins; design: species or system Cavia porcellus
Cavia porcellus [34] = organism: Cavia porcellus; assay: Non competitive inhibition of guinea pig brain Na+/K+-ATPase by double reciprocal plot analysis in presence of K+; type: tissue-based
[35] = Inhibition of Na+/K+-ATPase in guinea pig kidney homogenate preincubated for 10 mins measured after 30 mins; type: tissue-based, Cavia porcellus
Cavia porcellus [36] = organism: Cavia porcellus; assay: Inhibition of guinea pig brain Na+/K+-ATPase-mediated K+-activated-p-nitrophenylphosphatase activity; in short: as §4
Cavia porcellus [37] = organism: Cavia porcellus; assay: Non competitive inhibition of guinea pig kidney Na+/K+-ATPase by double reciprocal plot analysis in presence of Na+
Cavia porcellus [38] = organism: Cavia porcellus; assay: Uncompetitive inhibition of purified guinea pig kidney Na+/K+-ATPase by double reciprocal plot analysis in presence of ATP
Cavia porcellus [39] = organism: Cavia porcellus; assay: Inhibition of guinea pig kidney Na+/K+-ATPase alpha1 preincubated for 10 mins measured after 30 mins relative to POH

Structure (SMILES): O=C(c1ccccc1)c1sc(N2CCOCC2)nc1Cl
IC50 (MCF7 [1]): 70 µM
IC50 (PC-3 [2]): > 100 µM
IC50 (SK-MEL-28 [3]): > 100 µM
IC50 [4]: > 100 µM
IC50 [5]: 92 µM
IC50 (A549 [6]): 78 µM

inhibition (Cavia porcellus [11]): > 50%
Stability [13]: Stable
Stability [17]: Stable
Structure (SMILES): O=C(c1ccccc1)c1sc(N2CCCCC2)nc1Cl
inhibition at 72 h, up to 300 µM [7]: < 50%
IC50 (MCF7 [1]): 56 µM
Ratio IC50 (A549 [8]): 10
IC50 (PC-3 [2]): 69 µM
Ratio IC50 (SK-MEL-28 [9]): 10
Ratio IC50 (Hs 683 [10]): 10
IC50 (SK-MEL-28 [3]): 91 µM
Ratio IC50 [12]: 10
IC50 [14]: > 300 µM
IC50 [4]: 36 µM
Ratio IC50 (MCF7 [15]): 10
IC50 [5]: 96 µM
Selectivity Index (Hs 683 [16]): >5
IC50 (A549 [6]): 41 µM
Selectivity Index [18]: >5
Ratio IC50 (PC-3 [19]): 10
Activity (Hs 683 [20]): 40%

Structure (SMILES): CSc1nc(Cl)c(C(=O)c2ccccc2)s1
IC50 (MCF7 [1]): 91 µM
IC50 (PC-3 [2]): > 100 µM
IC50 (SK-MEL-28 [3]): > 100 µM
IC50 [4]: > 100 µM
IC50 [5]: > 100 µM
IC50 (A549 [6]): > 100 µM

Structure (SMILES): COC(=O)c1sc2nc(SC)sc2c1C
IC50 (MCF7 [1]): 69 µM
IC50 (PC-3 [2]): 90 µM
IC50 (SK-MEL-28 [3]): > 100 µM
IC50 [4]: 79 µM
IC50 [5]: 92 µM
IC50 (A549 [6]): 78 µM

inhibition (Cavia porcellus [21]): inactive
inhibition (Cavia porcellus [22]): Active
inhibition (Cavia porcellus [23]): > 50%
inhibition (Cavia porcellus [24]): inactive
IC50 [25]: 350 µM
inhibition (Cavia porcellus [26]): inactive
inhibition (Cavia porcellus [11]): > 50%
IC50 [29]: 250 µM
IC50 [30]: 250 µM
inhibition (Cavia porcellus [31]): Active
Stability [13]: Unstable
inhibition (Cavia porcellus [32]): Active
IC50 [33]: 550 µM
inhibition (Cavia porcellus [34]): Active
IC50 [35]: 550 µM
Stability [17]: Unstable
inhibition (Cavia porcellus [36]): Active
inhibition (Cavia porcellus [37]): Active
inhibition (Cavia porcellus [38]): Active
Ratio (Cavia porcellus [39]): 3
Structure (SMILES): O=C(c1ccccc1)c1sc(N2CCCCC2)nc1Br
inhibition at 72 h, up to 300 µM [7]: < 50%
IC50 (MCF7 [1]): 35 µM
Ratio IC50 (A549 [8]): 10
IC50 (PC-3 [2]): 62 µM
Ratio IC50 (SK-MEL-28 [9]): 10
inhibition (Hs 683 [27]): > 50%
Ratio IC50 (Hs 683 [10]): 10
IC50 (SK-MEL-28 [3]): 91 µM
Ratio (Hs 683 [28]): 40
Ratio IC50 [12]: 10
IC50 [14]: > 300 µM
IC50 [4]: 38 µM
Ratio IC50 (MCF7 [15]): 10
IC50 [5]: 78 µM
Selectivity Index (Hs 683 [16]): >5
IC50 (A549 [6]): 48 µM
Selectivity Index [18]: >5
Ratio IC50 (PC-3 [19]): 10
Activity (Hs 683 [20]): 40%

Structure (SMILES): COC(=O)c1sc2nc(N3CCOCC3)sc2c1C
IC50 (MCF7 [1]): 78 µM
IC50 (PC-3 [2]): > 100 µM
IC50 (SK-MEL-28 [3]): > 100 µM
IC50 [4]: 92 µM
IC50 [5]: > 100 µM
IC50 (A549 [6]): 96 µM

Structure (SMILES): N#Cc1sc(N2CCCC2)nc1Cl
IC50 (MCF7 [1]): 99 µM
IC50 (PC-3 [2]): > 100 µM
IC50 (SK-MEL-28 [3]): > 100 µM
IC50 [4]: > 100 µM
IC50 [5]: > 100 µM
IC50 (A549 [6]): > 100 µM

Structure (SMILES): N#Cc1sc(N2CCCCC2)nc1Br
IC50 (MCF7 [1]): 77 µM
IC50 (PC-3 [2]): > 100 µM
IC50 (SK-MEL-28 [3]): > 100 µM
IC50 [4]: 84 µM
IC50 [5]: > 100 µM
IC50 (A549 [6]): 93 µM
